For 16 compounds, CC50 and Activity results are on record in ChEMBL document CHEMBL1139299, “Facilitated phospholipid translocation in vesicles and nucleated cells using synthetic small molecule scramblases” (Bioorg Med Chem, 2009).

Common to all, as to format: functional
The subject of one assay is Jurkat. Nature of the assay: Cytotoxicity against human Jurkat cells by MTT assay. The following applies: read-out: LD50 (the source's name). A digest of the protocol: (§1)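 Cells (Jurkat and LNCaP grown in RPMI with 10% FBS) were seeded at ≥5 × 10^4 cells/mL, dosed from DMSO stock for 24 h, then given fresh medium plus MTT (Jurkat pelleted first). After 4 h, SDS in 0.01 M HCl was added for 18 h at 37°C. A570 was read. % living cells was calculated against a no-cell blank and a DMSO-only control, and LD50 was reported.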

For assay [1], the system named is PC-3. Put plainly: Cytotoxicity against human PC3 cells by MTT assay. The following applies: read-out: LD50 (the source's name). The gist of the method:
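PC3 cells grown in Ham's F-12K with 10% FBS were seeded at ≥5 × 10^4 cells/mL, dosed from DMSO stock for 24 h, then given fresh growth medium plus MTT for 4 h. SDS in 0.01 M HCl was added for 18 h at 37°C, 5% CO2. A570 was read. % living cells was calculated against a no-cell blank and a DMSO-only control, and LD50 was reported.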

Another assay concerns LNCaP. Nature of the assay: Cytotoxicity against human LNCAP cells by MTT assay. The following applies: read-out: LD50 (the source's name). A digest of the protocol:
as §1

The test system of assay [2] is PC-3. Nature of the assay: Induction of endogenous phospholipidserine distribution in human PC3 cells at 100 uM by Annexin-V-FITC. A digest of the protocol: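 PC3 cells detached with trypsin at 90% confluency and resuspended in TES buffer (5 mM TES, 100 mM NaCl, pH 7.4) at 1 × 10^5 cells/mL. Scramblase added from DMSO stock, 100 μM final, 2 h at 37°C, 5% CO2. Pelleted, resuspended in binding buffer, stained 15 min at 37°C with Annexin V-FITC plus 7AAD (500 ng/mL) to exclude necrotic cells. Annexin-positive fraction read by flow cytometry; three independent experiments.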

As for `Cc1ccc(S(=O)(=O)NCCN(CCNC(=O)Nc2ccc(Oc3ccccc3)cc2)CCNS(=O)(=O)c2ccc(C)cc2)cc1`, the CC50 in the assay with Jurkat, in the assay on PC-3 [1] and with LNCaP was over 100 µM in each case.

Consider `Cc1ccc(S(=O)(=O)NCCN(CCNC(=O)Nc2ccc([N+](=O)[O-])cc2)CCNS(=O)(=O)c2ccc(C)cc2)cc1`, for which the CC50 in the assay on Jurkat, in the assay on PC-3 [1] and with LNCaP was over 100 µM each time. The same compound yielded an Activity with PC-3 [2] of under 5%.

Consider `COc1ccc(NC(=O)NCCN(CCNS(=O)(=O)c2ccc(C)cc2)CCNS(=O)(=O)c2ccc(C)cc2)cc1`, for which the CC50 with Jurkat, with PC-3 [1] and in the assay on LNCaP was over 100 µM throughout.

As for `CC(=O)c1ccc(NC(=O)NCCN(CCNS(=O)(=O)c2ccc(C)cc2)CCNS(=O)(=O)c2ccc(C)cc2)cc1`, the CC50 in the assay on Jurkat, in the assay with PC-3 [1] and in the assay with LNCaP was over 100 µM in each case.

With `Cc1ccc(S(=O)(=O)NCCN(CCNC(=O)Nc2ccc(Cl)cc2)CCNS(=O)(=O)c2ccc(C)cc2)cc1`, the CC50 in the assay with Jurkat, with PC-3 [1] and in the assay with LNCaP was over 100 µM each time.

`Cc1ccc(S(=O)(=O)NCCN(CCNC(=O)Nc2ccc(C(F)(F)F)cc2)CCNS(=O)(=O)c2ccc(C)cc2)cc1`: the CC50 in the assay with Jurkat, with PC-3 [1] and in the assay with LNCaP was over 100 µM throughout.

For `Cc1ccc(S(=O)(=O)NCCN(CCNC(=O)Nc2ccc(C(C)(C)C)cc2)CCNS(=O)(=O)c2ccc(C)cc2)cc1`, the CC50 in the assay on Jurkat, in the assay with PC-3 [1] and in the assay on LNCaP was over 100 µM throughout.

In the case of `Cc1ccc(S(=O)(=O)NCCN(CCNC(=O)Nc2ccc(OC(F)(F)F)cc2)CCNS(=O)(=O)c2ccc(C)cc2)cc1`, the CC50 in the assay with Jurkat, in the assay on PC-3 [1] and in the assay on LNCaP was over 100 µM in each case.

In the case of `Cc1ccc(NC(=O)NCCN(CCNS(=O)(=O)c2ccc(C)cc2)CCNS(=O)(=O)c2ccc(C)cc2)cc1`, the CC50 in the assay with Jurkat, in the assay on PC-3 [1] and with LNCaP was over 100 µM each time.

On to `Cc1ccc(S(=O)(=O)NCCN(CCNC(=O)Nc2ccc(Br)cc2)CCNS(=O)(=O)c2ccc(C)cc2)cc1`, for which the CC50 with Jurkat, in the assay with PC-3 [1] and with LNCaP was over 100 µM each time.

As to `Cc1ccc(S(=O)(=O)NCCN(CCNC(=O)Nc2ccc(C(C)C)cc2)CCNS(=O)(=O)c2ccc(C)cc2)cc1`, the CC50 in the assay with Jurkat, in the assay on PC-3 [1] and in the assay with LNCaP was over 100 µM in each case. The compound also returned an Activity with PC-3 [2] of under 5%.

With `Cc1ccc(S(=O)(=O)NCCN(CCNC(=O)[C@H](N)Cc2ccccc2)CCNS(=O)(=O)c2ccc(C)cc2)cc1`, the CC50 in the assay with Jurkat was 25 µM; with PC-3 [1], 15 µM; in the assay on LNCaP, 40 µM.

As to `Cc1ccc(S(=O)(=O)NCCN(CCNCc2ccccc2)CCNS(=O)(=O)c2ccc(C)cc2)cc1`, the CC50 with Jurkat was found to be 25 µM; with PC-3 [1], 25 µM; with LNCaP, 40 µM.

For `Cc1ccc(S(=O)(=O)NCCN(CCNC(=O)Nc2ccc(C#N)cc2)CCNS(=O)(=O)c2ccc(C)cc2)cc1`, the CC50 in the assay on Jurkat, in the assay with PC-3 [1] and in the assay with LNCaP was over 100 µM each time.

Consider `Cc1ccc(S(=O)(=O)NCCN(CCNC(=O)Nc2ccccc2)CCNS(=O)(=O)c2ccc(C)cc2)cc1`, for which the CC50 with Jurkat, with PC-3 [1] and with LNCaP was over 100 µM each time. In the assay on PC-3 [2], this compound came in with an Activity of under 5%.

Take `Cc1ccc(S(=O)(=O)NCCN(CCNC(=S)Nc2ccc(Cl)cc2)CCNS(=O)(=O)c2ccc(C)cc2)cc1`: the CC50 was found to be 15 µM in the assay with Jurkat, 25 µM with PC-3 [1] and 15 µM in the assay with LNCaP.
